The text below walks through data of ChEMBL document CHEMBL3259739, “Synthesis and structure-activity relationship of trisubstituted thiazoles as Cdc7 kinase inhibitors” (Eur J Med Chem, 2014).

Series [1] deals with T1, CDC7/DBF4 (Cell division cycle 7-related protein kinase/Activator of S phase kinase) (Homo sapiens) (UniProt Q9UBU7+O00311). The experiment in a line: Competitive inhibition of Cdc7/Dbf4 (unknown origin) using ATP as substrate by Michaelis-Menton/double-reciprocal plot analysis. The class given is protein-complex assay. The gist of the method: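 AlphaScreen with 6 nM Cdc7/Dbf4 and 10 nM biotinylated His/avitag MCM2 (aa1-467) substrate. Phospho-Ser53 MCM2 detected with antibody-bound Protein A acceptor and streptavidin donor beads. Rates fitted by Michaelis–Menten and double-reciprocal plots.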

For series [2], the target named is T2, CDC7/DBF4 (Cell division cycle 7-related protein kinase/Activator of S phase kinase) (Homo sapiens, UniProt O00311). Kind of series: Inhibition of Cdc7/Dbf4 (unknown origin) using 0.75 uM of ATP as substrate by AlphaScreen assay. The format is protein-complex assay. The gist of the method:
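Mechanism-of-action AlphaScreen run with 6 nM Cdc7/Dbf4 and 10 nM biotinylated MCM2 substrate. […] Reaction time was 2 h. Phospho-Ser53 MCM2 was read by antibody-bound acceptor beads with streptavidin donor beads. Rates and Ki were fitted to a competitive inhibition model.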
(In general: Bead proximity is the source of the signal in Alpha formats.)

Series [3] is described as follows: Apparent permeability of the compound in pig LLC-PK1 cells. The class given is ADME, cell-based, Sus scrofa.
The next series concerns MDR1. The experiment in a line: Apparent permeability of the compound in pig LLC-PK1 cells expressing MDR1. The class given is ADME, cell-based, Sus scrofa.
Another series deals with rat MDR1. Kind of series: Apparent permeability of the compound in pig LLC-PK1 cells expressing rat MDR1. The class given is ADME, cell-based, Sus scrofa.
Series [4] concerns the target T1, CDC7/DBF4 (Cell division cycle 7-related protein kinase/Activator of S phase kinase) (Homo sapiens). Kind of series: Inhibition of Cdc7/Dbf4 in human HCT116 cells assessed as reduction of MCM2 phosphorylation after 14 hrs. The format is cell-based. The note with it: HCT-116. The gist of the method: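 HCT-116 cells were exposed to inhibitor across a 22-point dose response for 14 h. They were then immunostained for phospho-serine MCM2 using an Alexa Fluor 488 secondary, with a Hoechst nuclear counterstain. The percentage of cells with phospho-MCM2 signal above a threshold was scored by high-content imaging, and IC50 values were derived from that.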

Series [5] can be described thus: Intrinsic clearance in mouse liver microsomes at 1 uM after 30 mins by reverse phase HPLC analysis in presence of NADPH. The class given is ADME. The conditions noted are these: read-out: CLH. Put shortly: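 Reactions were stopped with MeCN after 0 or 30 min. Samples were analysed by reverse-phase HPLC–tandem MS to give intrinsic clearance (µl/min/mg).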
Background: Microsomes from liver hold many membrane-bound enzymes, among them those of drug oxidation.

In series [6] the target is Casein kinase I isoform alpha (Homo sapiens, UniProt P48729). The experiment in a line: Inhibition of CK1alpha (unknown origin) by TR-FRET assay. The gist of the method: (§1)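 CK1 isoform inhibition measured in Lance TR-FRET kinase assays, reported as IC50.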
A general note: In TR-FRET formats the signal depends on donor and acceptor labels being close together.

For series [7], the target named is Casein kinase I isoform delta (Homo sapiens, UniProt P48730). The experiment in a line: Inhibition of CK1delta (unknown origin) by TR-FRET assay. The gist of the method: as §1
Series [8] relates to HCT-116. Kind of series: Cytotoxicity against human HCT116 cells assessed as cell viability after 2 days by Cell Titer-glo assay. The format is functional, cell-based. The conditions noted are these: HCT-116, 48 h.
Series [9] deals with HCT-116. The experiment in a line: Cell cycle arrest in human HCT116 cells assessed as DNA accumulation at S/G2/M phase at 0.31 to 10 uM after 3 days using propidium iodide/RNase staining by flow cytometry. The format is functional, cell-based. The gist of the method: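 HCT-116 cells exposed to inhibitor for 3 d at the indicated concentrations. Cells harvested with Cell Stripper buffer, fixed in 70% ethanol, stained with propidium iodide/RNase, and DNA content analysed by flow cytometry.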

Series [10] has as its system HCT-116. Kind of series: Induction of apoptosis in human HCT116 cells assessed as activation of caspase 3/7. The format is functional, cell-based.
Series [11] deals with HCT-116. Kind of series: Induction of aberrant mitosis in human HCT116 cells at 1.25 uM after 72 hrs […]. The format is functional, cell-based.
For series [12], the target named is T2, CDC7/DBF4 (Cell division cycle 7-related protein kinase/Activator of S phase kinase). Kind of series: Inhibition of Cdc7/Dbf4 (unknown origin) using 54 uM of ATP as substrate by AlphaScreen assay. The class given is protein-complex assay.
Series [13] shares this target. The experiment in a line: Inhibition of Cdc7/Dbf4 (unknown origin) using 27 uM of ATP as substrate by AlphaScreen assay. The format is protein-complex assay.
Series [14] has the same target. Kind of series: Inhibition of Cdc7/Dbf4 (unknown origin) using 9 uM of ATP as substrate by AlphaScreen assay. The class given is protein-complex assay.
For series [15] the target is unchanged. Kind of series: Inhibition of Cdc7/Dbf4 (unknown origin) using 0.222 uM of ATP as substrate by AlphaScreen assay. The format is protein-complex assay.
For series [16] the target is unchanged. Kind of series: Inhibition of Cdc7/Dbf4 (unknown origin) using 0.037 uM of ATP as substrate by AlphaScreen assay. The class given is protein-complex assay.
A short description of series [17]: AUC (0 to t) in Sprague-Dawley rat at 2 mg/kg, iv. The class given is ADME, organism-based. On the set-up: dose 2 mg/kg, route intravenous. The note with it: plasma.
Series [18] is described as follows: Volume of distribution at steady state in Sprague-Dawley rat at 2 mg/kg, iv. The note with it: in vivo, read-out: Vdss. The class given is ADME, organism-based. On the set-up: dose 2 mg/kg, route intravenous.
Series [19] can be described thus: AUC (0 to t) in Sprague-Dawley rat at 5 mg/kg, po. The class given is ADME, organism-based. On the set-up: dose 5 mg/kg, route oral. The conditions noted are these: plasma.
Series [20] can be described thus: AUC (0 to infinity) in Sprague-Dawley rat at 5 mg/kg, po. The format is ADME, organism-based. On the set-up: time infinity, dose 5 mg/kg, route oral. The conditions noted are these: plasma.
Series [21] relates to Mus musculus. The experiment in a line: Inhibition of Cdc7/Dbf4 in NCR nude mouse xenografted with human HCT116 cells assessed as reduction of phosphorylated MCM2 level in tumor at 50 mg/kg, iv after 6 hrs. The format is functional. The conditions noted are these: HCT-116, 6 h. The gist of the method:
(§2)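 Female athymic NCR/nu mice, 4–6 weeks old, bearing subcutaneous HCT-116 xenografts (5 × 10^6 cells in Matrigel) grown to about 250 mm3. Single iv dose formulated in 20% HPbCD, 1% HPMC, 1% PluronicF68, pH7 at 10 mg/ml; three mice per group. Tumors were homogenized in Tris lysis buffer with protease and phosphatase inhibitors. MSD capture with total MCM2 antibody, then phospho-Ser53 or total MCM2 detection by chemiluminescence; inhibition taken from the phospho/total ratio.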

The test system of series [22] is Mus musculus. Kind of series: Inhibition of Cdc7/Dbf4 in NCR nude mouse xenografted with human HCT116 cells assessed as reduction of phosphorylated MCM2 level in tumor at 50 mg/kg, iv after 16 hrs. The format is functional, organism-based. On the set-up: dose 50 mg/kg. The note with it: HCT-116. The gist of the method:
as §2

Series [23] relates to Mus musculus. The experiment in a line: Toxicity in NCR nude mouse xenografted with human HCT116 cells at 50 mg/kg, iv. The conditions noted are these: in vivo. The format is organism-based, HCT-116. The arrangement: dose 50 mg/kg, route intravenous. The gist of the method: (§3)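 Female athymic NCR/nu mice bearing subcutaneous HCT-116 xenografts (about 250 mm3) received a single iv dose in 20% HPbCD, 1% HPMC, 1% PluronicF68, pH7 (10 mg/ml); three mice per group. Tolerability was judged by observation over the 1–16 h sampling period.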

Series [24] relates to Plasma. The experiment in a line: Unbound plasma concentration in NCR nude mouse xenografted with human HCT116 cells at 50 mg/kg, iv after 1 hr. The format is ADME, organism-based, HCT-116. On the set-up: dose 50 mg/kg, route intravenous. The note with it: in vivo. The gist of the method:
(§4)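 HCT-116 xenograft NCR/nu mice (three per group) were given a single iv dose in 20% HPbCD, 1% HPMC, 1% PluronicF68, pH7 at 10 mg/ml. Plasma collected at the time points was measured by LC/MS. Values were converted to unbound concentrations using percent plasma protein binding in mouse serum.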

In series [25] the test system is Mus musculus. Kind of series: Inhibition of Cdc7/Dbf4 in NCR nude mouse xenografted with human HCT116 cells assessed as reduction of phosphorylated MCM2 level in tumor at 150 mg/kg, iv after 6 hrs. The format is functional. The conditions noted are these: HCT-116, 6 h. Put shortly: as §2
Series [26] has as its system Plasma. Kind of series: Unbound plasma concentration in NCR nude mouse xenografted with human HCT116 cells at 150 mg/kg, iv after 6 hrs. The format is ADME, organism-based, HCT-116. On the set-up: dose 150 mg/kg, route intravenous. The note with it: in vivo. The gist of the method: as §4
The subject of series [27] is Mus musculus. The experiment in a line: Toxicity in NCR nude mouse xenografted with human HCT116 cells assessed as appearance of moribund at 150 mg/kg, iv after 6 hrs. The class given is organism-based, HCT-116. On the set-up: dose 150 mg/kg, route intravenous. The conditions noted are these: in vivo. The gist of the method:
as §3

In series [28] the target is T1, CDC7/DBF4 (Cell division cycle 7-related protein kinase/Activator of S phase kinase) (Homo sapiens). The experiment in a line: Ratio of IC50 for Cdc7/Dbf4 in human HCT116 cells to IC50 for Cdc7/Dbf4 (unknown origin). The class given is cell-based. The note with it: HCT-116.

Calls of active or inactive are those of the source.

By IC50 is commonly meant the point on the concentration scale where inhibition reaches its midpoint. One may read the Papp as the rate of passage across a membrane or cell layer, normalised by area and donor concentration. As usually defined, the IC90 is the point of the concentration-response curve where the effect stands at 90%. By AUC(0-t) is commonly meant exposure summed from dosing to a finite time, without extrapolation to infinity. Lower therefore signals less exposure. Usually AUC(0-inf) stands for total exposure, with the tail of the curve extrapolated. A lower AUC(0-inf) goes with less exposure. The term inhibition in vivo denotes the relative decrease from the control value, in per cent.

As to `CCOC(=O)c1sc(-c2ccncc2)nc1O`, in series [1], the inhibition entry is “Active”. For the same compound, in series [2], half-maximal inhibition (IC50) was put at 316 nM. For the same compound, the apparent permeability coefficient (Papp) (in series [3]; with MDR1; with rat MDR1) was no less than 8.9 ×10⁻⁶ cm/s in each case.

As for `NC(=O)c1sc(-c2ccnc(N)n2)nc1-c1ccc(Cl)cc1Cl`, the IC90 in series [4] was found to be 6370 nM. Moreover, the microsomal CLint at 1 µM in [5] is 57 µL/min/mg. Besides, the IC50 is 694 nM in series [6]; 84 nM in [7]; 4200 nM with HCT-116 [8]; greater than 50000 nM with HCT-116 [10]; 86 nM in series [12]; 44 nM in series [13]. Moreover, the 50% inhibitory concentration (IC50) in [14] came to 18 nM; in [15], 35 nM; in [16] it was 63 nM. Besides, the result in the series on HCT-116 [9] and in the series on HCT-116 [11] was Active. Also, the AUC(0-t) in [17] stood at 518 ng·h/mL; in series [19] it was 83.3 ng·h/mL. Further, the Vd in series [18] came out at 4.43 L/kg. In [20], this compound returned an AUC(0-inf) of 85.7 ng·h/mL. The inhibition in vivo at 50 mg/kg with Mus musculus [21] amounted to 20%. For the same compound, the inhibition entry in the series with Mus musculus [22] was “inactive”. Also, the figures for the Activity result with Mus musculus [23] and in the series with Mus musculus [27] were “Non-toxic” and “Toxic”, respectively. The “Cp(f)” value in the series with Plasma [24] and in the series on Plasma [26] was greater than 1000 nM throughout. In addition, the inhibition in vivo at 150 mg/kg with Mus musculus [25] was 31%.

As for `COc1ccc(-c2nc(-c3ccnc(N)n3)sc2C(N)=O)c(Cl)c1`, the Ratio IC50 in series [28] was greater than 30. The microsomal CLint at 1 µM in [5] was 155 µL/min/mg. The IC50 was 545 nM in [6], 104 nM in series [7], 4600 nM with HCT-116 [8] and greater than 50000 nM in the series on HCT-116 [10].
